# Laboratory results from ChEMBL document CHEMBL1833805, “Histone deacetylase inhibitors from Burkholderia thailandensis” (2011).
# Active and inactive are the calls of the source. No cut-off for these calls is given here.
# How the values were obtained:
# U-251 [1] = experiment: Ratio of FK228 LC50 to compound LC50 for human U251 cells; format: functional
# SF-295 [2] = experiment: Cytotoxicity against human SF295 cells after 6 days by MTT assay; format: functional; settings: SF-295, 144 h
# CAKI-1 [3] = experiment: Cytotoxicity against human Caki1 cells after 6 days by MTT assay; format: functional; settings: CAKI-1, 144 h
# UO-31 [4] = experiment: Cytotoxicity against human UO31 cells after 6 days by MTT assay; format: functional; settings: UO-31, 144 h
# RXF 393 [5] = experiment: Cytotoxicity against human RXF393 cells after 6 days by MTT assay; format: functional; settings: RXF 393, 144 h
# UACC-62 = experiment: Antitumor activity against human UACC62 cells implanted subcutaneously in mouse assessed as inhibition of tumor cell growth at 1.6 to 2.4 mg/kg, ip administered on day 1 to 4 measured on day 5 by hollow fiber assay; format: functional
# How it was run: (§1)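 Human tumour cell lines from a standard 12-line panel encapsulated in polyvinylidene fluoride hollow fibres (500,000 Da exclusion), implanted intraperitoneally or subcutaneously in mice; drug given IP at 2.4 and 1.6 mg/kg/dose on days 1–4; fibres retrieved and viable cell mass determined day 5; T/C versus vehicle-only injected controls.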
# OVCAR-5 = experiment: Antitumor activity against human OVCAR5 cells implanted subcutaneously in mouse assessed as inhibition of tumor cell growth at 1.6 to 2.4 mg/kg, ip administered on day 1 to 4 measured on day 5 by hollow fiber assay; format: functional; how it was run: as §1
# COLO 205 [6] = experiment: Ratio of FK228 TGI to compound TGI for human COLO205 cells; format: functional
# MDA-MB-231 [7] = experiment: Cytotoxicity against human MDA-MB-231 cells after 6 days by MTT assay; format: functional; settings: MDA-MB-231, 144 h
# [8] = target: Histone deacetylase 4 (Homo sapiens) (UniProt P56524); experiment: Inhibition of human HDAC4 assessed as deacetylated substrate level using RHKAcKAc as substrate by fluorometric analysis
# Chain of Histone deacetylase 4 (Homo sapiens) (P56524 whole entry): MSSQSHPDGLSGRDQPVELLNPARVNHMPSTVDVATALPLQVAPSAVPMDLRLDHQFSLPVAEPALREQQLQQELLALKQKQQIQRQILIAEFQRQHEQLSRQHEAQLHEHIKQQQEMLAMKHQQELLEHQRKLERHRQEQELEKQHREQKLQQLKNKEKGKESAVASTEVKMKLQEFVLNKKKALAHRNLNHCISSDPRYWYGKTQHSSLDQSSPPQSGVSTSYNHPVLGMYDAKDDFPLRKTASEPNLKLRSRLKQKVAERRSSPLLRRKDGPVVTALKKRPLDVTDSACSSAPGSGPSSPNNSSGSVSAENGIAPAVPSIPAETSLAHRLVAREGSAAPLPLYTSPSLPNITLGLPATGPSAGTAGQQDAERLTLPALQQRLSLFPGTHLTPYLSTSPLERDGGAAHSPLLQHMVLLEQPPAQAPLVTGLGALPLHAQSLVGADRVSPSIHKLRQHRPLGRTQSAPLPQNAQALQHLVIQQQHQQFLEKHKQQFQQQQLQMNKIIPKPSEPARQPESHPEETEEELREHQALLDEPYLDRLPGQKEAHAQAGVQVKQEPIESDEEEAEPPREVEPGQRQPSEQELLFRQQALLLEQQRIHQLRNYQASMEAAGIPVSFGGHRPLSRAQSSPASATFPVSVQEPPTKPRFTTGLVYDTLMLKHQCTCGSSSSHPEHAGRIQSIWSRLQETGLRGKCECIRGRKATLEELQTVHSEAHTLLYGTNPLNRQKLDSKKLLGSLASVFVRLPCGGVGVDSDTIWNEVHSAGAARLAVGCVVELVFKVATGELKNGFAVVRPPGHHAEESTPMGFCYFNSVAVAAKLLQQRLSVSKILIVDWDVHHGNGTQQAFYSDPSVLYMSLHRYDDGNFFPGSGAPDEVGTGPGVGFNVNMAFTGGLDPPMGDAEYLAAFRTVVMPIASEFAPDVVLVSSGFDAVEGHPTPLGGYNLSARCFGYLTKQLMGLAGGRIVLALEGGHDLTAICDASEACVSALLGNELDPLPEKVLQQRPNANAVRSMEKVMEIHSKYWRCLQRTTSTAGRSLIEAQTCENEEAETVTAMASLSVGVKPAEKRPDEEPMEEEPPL
# How it was run: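 Recombinant human HDAC4 with fluorogenic p53 379–382 peptide RHKAcKAc as substrate. Compound tested at 10 doses in duplicate, 3-fold serial dilution from 20 µM. Two steps: incubation with substrate, then digestion with a developing mixture. Fluorescence read at 360 nm excitation / 460 nm emission, proportional to deacetylated substrate.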
# ACHN [9] = experiment: Cytotoxicity against human ACHN cells after 6 days by MTT assay; format: functional; settings: 144 h
# SN12C [10] = experiment: Cytotoxicity against human SN12C cells after 6 days by MTT assay; format: functional; settings: 144 h
# MDA-MB-468 [11] = experiment: Ratio of FK228 TGI to compound TGI for human MDA-MB-468 cells; format: functional
# ACHN [12] = experiment: Ratio of FK228 TGI to compound TGI for human ACHN cells; format: functional
# MDA-MB-468 [13] = experiment: Cytotoxicity against human MDA-MB-468 cells after 6 days by MTT assay; format: functional; settings: MDA-MB-468, 144 h
# RXF 393 [14] = experiment: Ratio of FK228 TGI to compound TGI for human RXF393 cells; format: functional
# SF-295 [15] = experiment: Ratio of FK228 TGI to compound TGI for human SF295 cells; format: functional
# U-251 [16] = experiment: Ratio of FK228 TGI to compound TGI for human U251 cells; format: functional
# A498 [17] = experiment: Ratio of FK228 LC50 to compound LC50 for human A498 cells; format: functional
# NCI-H322M [18] = experiment: Ratio of FK228 TGI to compound TGI for human NCI-H322M cells; format: functional
# CAKI-1 [19] = experiment: Ratio of FK228 TGI to compound TGI for human Caki1 cells; format: functional
# A498 [20] = experiment: Cytotoxicity against human A498 cells after 6 days by MTT assay; format: functional; settings: A498, 144 h
# UO-31 [21] = experiment: Ratio of FK228 TGI to compound TGI for human UO31 cells; format: functional
# [22] = Antitumor activity against human […] cells implanted subcutaneously in mouse assessed as inhibition of tumor cell growth at 1.6 to 2.4 mg/kg, ip administered on day 1 to 4 measured on day 5 by hollow fiber assay; format: functional; how it was run: as §1
# UACC-257 [23] = experiment: Ratio of FK228 TGI to compound TGI for human UACC257 cells; format: functional
# COLO 205 [24] = experiment: Cytotoxicity against human COLO205 cells after 6 days by MTT assay; format: functional; settings: COLO 205, 144 h
# MDA-MB-435 = experiment: Antitumor activity against human MDA-MB-435 cells implanted subcutaneously in mouse assessed as inhibition of tumor cell growth at 1.6 to 2.4 mg/kg, ip administered on day 1 to 4 measured on day 5 by hollow fiber assay; format: functional; how it was run: as §1
# U-251 [25] = experiment: Cytotoxicity against human U251 cells after 6 days by MTT assay; format: functional; settings: U-251, 144 h
# SN12C [26] = experiment: Ratio of FK228 TGI to compound TGI for human SN12C cells; format: functional
# MDA-MB-231 [27] = experiment: Ratio of FK228 TGI to compound TGI for human MDA-MB-231 cells; format: functional
# A498 [28] = experiment: Ratio of FK228 TGI to compound TGI for human A498 cells; format: functional
# SF-295 [29] = experiment: Antitumor activity against human SF295 cells implanted subcutaneously in mouse assessed as inhibition of tumor cell growth at 1.6 to 2.4 mg/kg, ip administered on day 1 to 4 measured on day 5 by hollow fiber assay; format: functional; how it was run: as §1
# COLO 205 [30] = experiment: Antitumor activity against human COLO205 cells implanted subcutaneously in mouse assessed as inhibition of tumor cell growth at 1.6 to 2.4 mg/kg, ip administered on day 1 to 4 measured on day 5 by hollow fiber assay; format: functional; how it was run: as §1
# [31] = target: Histone deacetylase 1 (Homo sapiens) (UniProt Q13547); experiment: Inhibition of human HDAC1 assessed as deacetylated substrate level using RHKKAc as substrate by fluorometric analysis
# Chain of Histone deacetylase 1 (Homo sapiens) (Q13547 whole entry): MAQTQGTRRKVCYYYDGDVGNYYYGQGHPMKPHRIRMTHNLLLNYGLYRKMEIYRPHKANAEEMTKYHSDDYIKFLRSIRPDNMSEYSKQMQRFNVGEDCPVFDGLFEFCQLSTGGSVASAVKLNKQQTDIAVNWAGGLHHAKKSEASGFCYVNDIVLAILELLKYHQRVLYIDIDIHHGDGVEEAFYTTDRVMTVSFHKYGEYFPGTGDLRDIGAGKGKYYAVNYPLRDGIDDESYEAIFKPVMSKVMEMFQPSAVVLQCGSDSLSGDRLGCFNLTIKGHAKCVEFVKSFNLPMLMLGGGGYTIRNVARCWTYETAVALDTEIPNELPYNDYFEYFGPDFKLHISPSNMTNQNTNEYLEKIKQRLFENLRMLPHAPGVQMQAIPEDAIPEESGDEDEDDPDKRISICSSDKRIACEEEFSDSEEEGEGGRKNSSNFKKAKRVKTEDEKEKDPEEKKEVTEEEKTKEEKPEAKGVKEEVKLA
# How it was run: (§2)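 Recombinant human HDAC1 or HDAC8 with fluorogenic p53 379–382 peptide RHKKAc as substrate. Compound tested at 10 doses in duplicate, 3-fold serial dilution from 20 µM. Substrate incubated with compound, then the mixture was digested with a developing mixture. Fluorescence read at 360 nm excitation / 460 nm emission, proportional to deacetylated substrate.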
# NCI-H522 = experiment: Antitumor activity against human NCI-H522 cells implanted subcutaneously in mouse assessed as inhibition of tumor cell growth at 1.6 to 2.4 mg/kg, ip administered on day 1 to 4 measured on day 5 by hollow fiber assay; format: functional; how it was run: as §1
# RXF 393 [32] = experiment: Ratio of FK228 LC50 to compound LC50 for human RXF393 cells; format: functional
# LOX IMVI = experiment: Antitumor activity against human LOXIMVI cells implanted subcutaneously in mouse assessed as inhibition of tumor cell growth at 1.6 to 2.4 mg/kg, ip administered on day 1 to 4 measured on day 5 by hollow fiber assay; format: functional; how it was run: as §1
# MDA-MB-231 [33] = experiment: Antitumor activity against human MDA-MB-231 cells implanted subcutaneously in mouse assessed as inhibition of tumor cell growth at 1.6 to 2.4 mg/kg, ip administered on day 1 to 4 measured on day 5 by hollow fiber assay; format: functional; how it was run: as §1
# SW-620 = experiment: Antitumor activity against human SW620 cells implanted subcutaneously in mouse assessed as inhibition of tumor cell growth at 1.6 to 2.4 mg/kg, ip administered on day 1 to 4 measured on day 5 by hollow fiber assay; format: functional; how it was run: as §1
# [34] = target: Histone deacetylase 8 (Homo sapiens) (UniProt Q9BY41); experiment: Inhibition of human HDAC8 assessed as deacetylated substrate level using RHKKAc as substrate by fluorometric analysis; how it was run: as §2
# Chain of Histone deacetylase 8 (Homo sapiens) (Q9BY41 whole entry): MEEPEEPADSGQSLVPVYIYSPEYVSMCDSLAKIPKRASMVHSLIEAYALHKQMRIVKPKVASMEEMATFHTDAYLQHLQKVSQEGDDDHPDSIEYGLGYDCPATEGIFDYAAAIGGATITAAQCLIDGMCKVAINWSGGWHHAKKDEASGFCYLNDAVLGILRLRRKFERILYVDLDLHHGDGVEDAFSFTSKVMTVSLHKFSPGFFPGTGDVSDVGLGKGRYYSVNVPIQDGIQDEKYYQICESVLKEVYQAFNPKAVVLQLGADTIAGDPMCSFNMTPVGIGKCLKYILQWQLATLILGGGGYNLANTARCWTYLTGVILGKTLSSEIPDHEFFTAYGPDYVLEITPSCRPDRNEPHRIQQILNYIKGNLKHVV
# U-251 [35] = experiment: Antitumor activity against human U251 cells implanted subcutaneously in mouse assessed as inhibition of tumor cell growth at 1.6 to 2.4 mg/kg, ip administered on day 1 to 4 measured on day 5 by hollow fiber assay; format: functional; how it was run: as §1
# NCI-H322M [36] = experiment: Cytotoxicity against human NCI-H322M cells after 6 days by MTT assay; format: functional; settings: 144 h
# NCI = experiment: Cytotoxicity against human NCI60 cells after 6 days by MTT assay; format: functional; settings: 144 h
# COLO 205 [37] = experiment: Ratio of FK228 LC50 to compound LC50 for human COLO205 cells; format: functional
# UACC-257 [38] = experiment: Cytotoxicity against human UACC257 cells after 6 days by MTT assay; format: functional; settings: UACC-257, 144 h
# NCI-H23 = experiment: Antitumor activity against human NCI-H23 cells implanted subcutaneously in mouse assessed as inhibition of tumor cell growth at 1.6 to 2.4 mg/kg, ip administered on day 1 to 4 measured on day 5 by hollow fiber assay; format: functional; how it was run: as §1
# [39] = read-out: LC50 (the source's name)
smiles,measurement,setting,value
CC[C@H](C)[C@H]1NC(=O)[C@H]2CSSCC/C=C/[C@H](CC(=O)N[C@H](CC[S+](C)[O-])C(=O)N2)OC(=O)C[C@@H]1O (stereo partly specified) [SPIRUCHOSTATIN C],Ratio,U-251 [1],3.6
same,TGI,SF-295 [2],110 nM
same,TGI,CAKI-1 [3],880 nM
same,TGI,UO-31 [4],320 nM
same,TGI,RXF 393 [5],16 nM
same,CC50,RXF 393 [5]; [39],170 nM
same,T/C,UACC-62,>50%
same,T/C,OVCAR-5,>50%
same,Ratio,COLO 205 [6],3.8
same,TGI,MDA-MB-231 [7],150 nM
same,inhibition,[8],Active
same,TGI,ACHN [9],180 nM
same,TGI,SN12C [10],160 nM
same,Ratio,MDA-MB-468 [11],3.9
same,Ratio,ACHN [12],4
same,TGI,MDA-MB-468 [13],23 nM
same,Ratio,RXF 393 [14],3.8
same,Ratio,SF-295 [15],2.3
same,Ratio,U-251 [16],2.7
same,Ratio,A498 [17],3.6
same,Ratio,NCI-H322M [18],2.3
same,Ratio,CAKI-1 [19],2.1
same,TGI,A498 [20],12 nM
same,CC50,A498 [20]; [39],55 nM
same,Ratio,UO-31 [21],4.9
same,T/C,[22],>50%
same,Ratio,UACC-257 [23],2.9
same,TGI,COLO 205 [24],8 nM
same,CC50,COLO 205 [24]; [39],15 nM
same,T/C,MDA-MB-435,>50%
same,TGI,U-251 [25],12 nM
same,CC50,U-251 [25]; [39],37 nM
same,Ratio,SN12C [26],2.1
same,Ratio,MDA-MB-231 [27],2.4
same,Ratio,A498 [28],2.4
same,T/C,SF-295 [29],>50%
same,T/C,COLO 205 [30],>50%
same,inhibition,[31],Active
same,T/C,NCI-H522,>50%
same,Ratio,RXF 393 [32],1.8
same,T/C,LOX IMVI,>50%
same,T/C,MDA-MB-231 [33],>50%
same,T/C,SW-620,>50%
same,inhibition,[34],Active
same,T/C,U-251 [35],>50%
same,TGI,NCI-H322M [36],100 nM
same,TGI,NCI,830 nM
same,CC50,NCI; [39],7700 nM
same,Ratio,COLO 205 [37],6
same,TGI,UACC-257 [38],33 nM
same,T/C,NCI-H23,>50%
